T cruzi growth-1: inhibitors of T. cruzi proliferation. T. cruzi beta-gal in NIH3T3, GalScreen luminescence, 90 h. inhibition, % at 8.34 µM. 77,000 tested, 5.9% active. AID 624255;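 active = mean inhibition above about 93%, with at least 55% of replicates each passing it, limit read from the data, passing the limit was not always enough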
IDH1 mut inh: IDH1 R132H (human) inhibition; O75874; 70,000 tested, 0.18% active; inhibition, % at 10 µM; IDH1 R132H reductase, diaphorase/resazurin fluorescence, 60 min; AID 624101; in the data active = inhibition above about 34%;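 also: 0% = DMSO and 100% = no enzyme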
KDM4C inh: inhibitors of human demethylase GASC-1 KDM4C; inhibition, % at 12.5 µM; Q9H3R0; 96,000 tested, 0.15% active; GST-KDM4C 2-372, H3K9me3 peptide, LANCE TR-FRET;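 active = mean replicate inhibition above about 25%, with at least 55% of replicates also reaching it, limit read from the data, passing the limit was not always enough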
Target sequence (Q9H3R0 2-372 limits assumed): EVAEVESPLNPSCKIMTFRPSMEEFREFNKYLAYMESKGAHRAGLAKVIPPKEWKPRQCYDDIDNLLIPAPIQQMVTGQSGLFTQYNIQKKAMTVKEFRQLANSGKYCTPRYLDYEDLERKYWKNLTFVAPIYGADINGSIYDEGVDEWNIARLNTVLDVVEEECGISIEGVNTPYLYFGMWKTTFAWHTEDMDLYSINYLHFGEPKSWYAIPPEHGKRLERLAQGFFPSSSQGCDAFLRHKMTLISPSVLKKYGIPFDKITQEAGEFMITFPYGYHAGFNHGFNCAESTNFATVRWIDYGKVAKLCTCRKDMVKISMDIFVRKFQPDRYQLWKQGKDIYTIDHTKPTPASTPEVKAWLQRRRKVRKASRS
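Compound: one test concentration per compound; Material: GST-GASC-1 enzyme fragment 2-372; Amount: GASC-1 enzyme at 10 nM final in reaction; Also added: H3K9me3 peptide substrate, Fe(II), 2-oxoglutarate; Technique: LANCE TR-FRET; Times: 30 min demethylation and 1 h detection at room temperature.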
Pf Dd2 growth: inhibitors of Plasmodium falciparum Dd2 growth. P. falciparum Dd2 growth, SYBR Green, 72 h; active compounds read low. activity change, % at 10 µM. 94,000 tested, 2.3% active. AID 1159554; in the data active = activity change below about -80%
T cruzi growth-2: Trypanosoma cruzi proliferation inhibition | inhibition, % at 8.35 µM | T. cruzi beta-gal in NIH3T3, GalScreen luminescence, 90 h | shares compounds with T cruzi growth-1 | 5,600 tested, 72% active | AID 651739;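 active = mean replicate inhibition above about 95% and at least 55% of replicates individually reaching it, limit read from the data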
T cruzi growth-3: Trypanosoma cruzi proliferation inhibition | shares compounds with T cruzi growth-1 | T. cruzi beta-gal in NIH3T3, GalScreen luminescence, 90 h | inhibition, % at 2.09 µM | 5,600 tested, 21% active | AID 651740;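 active = mean inhibition above about 95%, with at least 55% of replicates also reaching it, limit read from the data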;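 also: plate controls were neutral control median for no effect and positive control median for full effect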
3T3 cytotox: kills mouse NIH/3T3 fibroblasts | shares compounds with T cruzi growth-1 | NIH/3T3 viability, CellTiter-Glo ATP luminescence, 90 h | cytotoxicity (signal decrease), % at 8.35 µM | 5,600 tested, 14% active | AID 651742;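 active = mean signal decrease across replicates above about 35% based on untreated-well scatter, with enough replicates individually passing, limit read from the data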;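 also: 0% = median of neutral control wells and 100% = median of positive control wells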
3T3 cytotox 2: NIH/3T3 (mouse) viability loss; NIH/3T3 viability, CellTiter-Glo ATP luminescence, 90 h; 5,600 tested, 56% active; AID 651744; shares compounds with T cruzi growth-1; inhibition, % at 24.9 µM;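 active = mean loss of cell viability signal at or above a set limit, and enough replicates individually reaching it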;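 also: 0% = median of neutral control wells and 100% = median of positive control wells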
* marks the source's active call; other numbers are inactive results. Sampled rows, rich in hits. Any-hit rate of the full collection: about 5.8%.

Results for CCC(=O)N1CCCCN2[C@H](CO)[C@@H](c3ccc(C#Cc4ccccc4)cc3)[C@@H]2C1 ?
T cruzi growth-1: 86; KDM4C inh: -1; Pf Dd2 growth: 15

What do the screens show for `COc1ccc(NC(=O)Nc2ccc3c(c2)CC(=O)N([C@H](C)CO)C[C@@H](C)[C@H](CN(C)CC2CCCCC2)O3)cc1`?
T cruzi growth-1: 101*; IDH1 mut inh: 0; KDM4C inh: 0; Pf Dd2 growth: -7; T cruzi growth-2: 96*; T cruzi growth-3: 70; 3T3 cytotox: 28; 3T3 cytotox 2: 106*

Results for Cc1cccc(OCC(=O)Nc2cccc(-c3nc4cc(Cl)ccc4o3)c2C)c1 ?
IDH1 mut inh: 0

Results for CCC(=O)N1CCCCN2[C@@H](CO)[C@H](c3ccc(-c4cccc(C(=O)N(C)C)c4)cc3)[C@@H]2C1 ?
T cruzi growth-1: 100*; KDM4C inh: 0; Pf Dd2 growth: 30; T cruzi growth-2: 96*; T cruzi growth-3: 84; 3T3 cytotox: 4; 3T3 cytotox 2: 21

Results for CCN(CC)CCNc1ncnc(N)c1[N+](=O)[O-] ?
IDH1 mut inh: 0

How did CN(C)c1ccc2c(c1)[C@@H]1C[C@@H](CC(=O)NCc3ccc(Oc4ccccc4)cc3)O[C@H](CO)[C@@H]1O2 do in these assays?
T cruzi growth-1: 52; IDH1 mut inh: -1; Pf Dd2 growth: -35

What do the screens show for `CN(CC(=O)Nc1ccccc1C(C)(C)C)S(=O)(=O)c1ccc(Cl)cc1`?
IDH1 mut inh: 0

Results for C/C=C1/C(=O)O[C@]2(C)C[C@@H]3OC(=O)C(COC)[C@]34O[C@@]12CC[C@@](C)(O)CC4=O (stereo partly specified) ?
IDH1 mut inh: 10

Results for COC(=O)c1sc2ncn(CC(=O)Nc3cccc(Cl)c3C)c(=O)c2c1C ?
IDH1 mut inh: 0

How did COc1ccc(NC(=O)Nc2ccc3c(c2)C(=O)N([C@@H](C)CO)C[C@@H](C)[C@@H](CN(C)C(=O)Nc2ccc(C(F)(F)F)cc2)OCCCC[C@@H](C)O3)cc1 do in these assays?
T cruzi growth-1: inconclusive; KDM4C inh: -2; Pf Dd2 growth: -56; T cruzi growth-2: 101*; T cruzi growth-3: 107*; 3T3 cytotox: 8; 3T3 cytotox 2: 3

Results for Cc1ccc(S(=O)(=O)N(C)C[C@@H]2OCCCC[C@H](C)Oc3ccc(NC(=O)c4ccccc4)cc3C(=O)N([C@H](C)CO)C[C@@H]2C)cc1 ?
T cruzi growth-1: 95*; IDH1 mut inh: -2; KDM4C inh: 0; Pf Dd2 growth: -72; T cruzi growth-2: 104*; T cruzi growth-3: 55; 3T3 cytotox: -14; 3T3 cytotox 2: inconclusive

Results for O=C(c1cccc(F)c1)N1CCCCN2[C@H](C1)[C@@H](c1ccc(C#CC3(O)CCCC3)cc1)[C@@H]2CO ?
T cruzi growth-1: 7; KDM4C inh: -1; Pf Dd2 growth: 6

What do the screens show for `COc1ccc(S(=O)(=O)N(C)C[C@H]2Oc3ccc(NC(=O)Nc4ccc(C(F)(F)F)cc4)cc3C(=O)N([C@@H](C)CO)C[C@H]2C)cc1`?
T cruzi growth-1: inconclusive; IDH1 mut inh: 0; KDM4C inh: -4; Pf Dd2 growth: 11; T cruzi growth-2: 99*; T cruzi growth-3: 60; 3T3 cytotox: 45*; 3T3 cytotox 2: 81*

How did COCC#Cc1ccc([C@H]2[C@H](CO)N3CCCCN(S(=O)(=O)c4ccc(OC)cc4)C[C@@H]23)cc1 do in these assays?
T cruzi growth-1: inconclusive; KDM4C inh: -1; Pf Dd2 growth: -57; T cruzi growth-2: 100*; T cruzi growth-3: 40; 3T3 cytotox: -1; 3T3 cytotox 2: 11

Results for COc1ccc(S(=O)(=O)N(C)C[C@@H]2Oc3ncc(/C=C/c4ccccc4)cc3C(=O)N([C@H](C)CO)C[C@H]2C)cc1 ?
IDH1 mut inh: 0; KDM4C inh: -4; Pf Dd2 growth: -20

Screening results as filed in PubChem BioAssay.
